In the library only some 5.1% were active in any assay of this set; here they are far more common.
Ecoli tolC: E. coli tolC mutant growth inhibition; E. coli BW25113 tolC mutant growth, OD615; growth inhibition, % at 10 µM (by protocol); 2.2% of 65,000 active; AID 573;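 active = growth inhibition at or above a cutoff equal to the mean over every tested compound plus 3 SD, cut at about 60% in these data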;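 note: growth measured after 20 h incubation at 37 °C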
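test system = E. coli BW25113 ΔtolC::kan bacteria | medium = LB with kanamycin 50 µg/mL | signal = OD at 615 nm | schedule = 37 °C, 20 h exposure | evaluation = % inhibition of E. coli growth | compound dosing = one dose of 10 µM final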
M1 agonist: agonists of M1 muscarinic receptor; CHO-M1 cells, Fluo-4 calcium fluorescence, agonist mode; active compounds read high; B-score at 10 µM; 3% of 64,000 active; AID 626;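 active = fluorescence rise, raw or as B-score row- and column-corrected plate score, outside the 99.7% band of its plate's samples, either direction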
M1 antagonist: M1 muscarinic receptor (rat) antagonism; P08482; B-score at 10 µM; AID 628; CHO-M1 cells, Fluo-4 calcium, ACh EC80 antagonist mode; active compounds read low; 3.4% of 64,000 active;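 active = calcium fluorescence response, raw or row-and-column corrected B-score, differing from the plate sample mean either way at a set confidence level, mostly lower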
Target sequence (P08482 whole entry, looked up): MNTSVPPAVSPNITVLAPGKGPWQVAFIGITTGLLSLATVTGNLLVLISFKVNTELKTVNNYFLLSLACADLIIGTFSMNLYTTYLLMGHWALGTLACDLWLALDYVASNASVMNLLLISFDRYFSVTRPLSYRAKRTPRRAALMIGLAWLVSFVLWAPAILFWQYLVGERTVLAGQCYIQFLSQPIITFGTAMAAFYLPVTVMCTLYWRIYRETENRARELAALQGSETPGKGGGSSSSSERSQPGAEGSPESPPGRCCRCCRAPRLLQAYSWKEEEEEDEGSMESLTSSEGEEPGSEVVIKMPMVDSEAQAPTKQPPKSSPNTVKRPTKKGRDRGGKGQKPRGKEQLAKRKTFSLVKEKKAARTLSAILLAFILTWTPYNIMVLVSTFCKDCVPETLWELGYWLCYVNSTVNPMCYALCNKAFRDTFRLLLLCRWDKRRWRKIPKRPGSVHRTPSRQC
BAP1 inh: inhibitors of human BAP1 deubiquitinase. Q92560. recombinant BAP1, Ub-AMC hydrolysis fluorescence kinetic; active compounds read low. calls only at 20 µM. 0.48% of 72,000 active. AID 436;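 active = activity remaining at or below 50% of control, provided the compound also passes the data quality filters; inactive = the rest, including low values that fail the filters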;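 note: 100% = DMSO wells rate and 0% = substrate alone blank rate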
E coli WT exp: E. coli BW25113 growth inhibition, expanded screen; OD600 absorbance; growth inhibition, % at 100 µM; 0.15% of 98,000 active; AID 710;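 active = growth inhibition above about 50% at one test dose, limit read from the data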;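 note: growth measured after 20 h incubation at 37 °C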
Hsp90 block: displaces geldanamycin probe from tumor Hsp90. NCI-N417 lysate Hsp90, Cy3B-geldanamycin FP displacement. inhibition, % at 30 µM. 0.35% of 64,000 active. AID 429;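 active = inhibition above 50%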;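 note: 0% = tracer plus lysate wells and 100% = tracer alone without lysate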
M1 agonist conf: rat M1 muscarinic agonism, confirmation | shares compounds with M1 agonist | CHO-M1 cells, Fluo-4 calcium fluorescence, agonist mode; actives lie on both sides | fluorescence change (max-min) at 10 µM | 19% of 1,700 active | AID 1488;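 active = fluorescence change differs from the solvent-only DMSO control mean at a set confidence level in both duplicate runs; inconclusive = differs from solvent-only control mean in just one of two runs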;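 note: an EC20 dose of acetylcholine follows compound addition during the same imaging run; raw fluorescence intensity difference in instrument units with no normalization to controls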
M4 agonist ctr: activates rat M4 receptor in counter-screen for M1 agonists; shares compounds with M1 agonist; CHO M4/Gqi5 cells, Fluo-4 calcium fluorescence, agonist mode; actives lie on both sides; fluorescence change (max-min) at 10 µM; 9% of 1,700 active;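 active = fluorescence change differing from the plate's solvent-only control wells at 99.7% confidence in both duplicates, whether higher or lower; inconclusive = differs from solvent controls in only one of two duplicates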
Numbers without * were called inactive; i = inactive; ? = inconclusive; · = not tested or not shown.

SMILES	Ecoli tolC	M1 agonist	M1 antagonist	BAP1 inh	E coli WT exp	Hsp90 block	M1 agonist conf	M4 agonist ctr
Cc1ccccc1OCC(=O)Nc1cccc(NC(=O)c2ccco2)c1	24	7*	0.54	i	-1	-1	?	?
CCOC(=O)Cn1nnnc1CN(Cc1cccs1)Cc1cc2cc(C)ccc2[nH]c1=O	·	·	·	·	-3	·	·	·
N#Cc1c(-c2cccs2)cc(-c2ccccn2)nc1N	3	·	·	·	-4	-3	·	·
CCCc1nc(SCC(=O)N2CCCc3ccccc32)c2c(=O)n(C)c(=O)n(C)c2n1	78*	2.9*	-1.4*	i	-9	-2	?	-37
CCN1CCN(c2cc(C)c3cc(NC(=O)Cc4ccccc4OC)ccc3n2)CC1	·	·	·	·	-3	·	·	·
CCc1c(C)[nH]n2cnnc2c1=O	·	·	·	i	·	·	·	·
Brc1cccc(C=CC=Nc2cccc(-c3nc4ccccc4o3)c2)c1	·	·	·	i	·	·	·	·
CCc1cc2c(-c3ccccc3)cc(=O)oc2c(CN2CCOCC2)c1O	31	15*	-0.94	i	-6	1	42	17
O=C1N2CN(C3CCCCC3)CN=C2SC1(CO)CO	·	·	·	i	·	·	·	·
Cc1ccc(OCC(=O)NCc2ccccc2)cc1C	·	·	·	i	·	·	·	·
COc1cc(/C=C/C(=O)CC(=O)/C=C/c2ccc(O)c(OC)c2)ccc1O	8	164*	-1.1	i	·	13	367*	401*
Cc1c(-n2cc(C(=O)O)c(=O)c3cc(F)c(N4CCCC4)c(F)c32)c(=O)n(-c2ccccc2)n1C	-29	0.55	-0.091	·	·	·	·	·
N#Cc1nc(Cc2ccccc2)oc1N1CCC(Cc2ccccc2)CC1	29	-0.2	0.76	i	-24	-3	·	·
Clc1nc2sccn2c1/C=N/n1cnc2ccccc21	4	8.4*	-0.8	·	5	·	-9.2	-46
COc1ccccc1OCC(=O)c1[nH]c(C)c(C(C)=O)c1C	0	8.6*	-1.4	i	0	-9	4.5	-6.8
COc1ccc(C)cc1NC(=O)c1cc2c(C)nc3ccccc3c2o1	-1	-0.46	-0.12	i	·	-2	·	·
COc1ccc(NC(=O)CC2Oc3ccc(C)cc3NC2=O)cc1 (stereo not given)	-9	-0.44	0.2	i	-9	0	·	·
CC(=O)c1ccc(N=c2oc3ccccc3cc2C(N)=O)cc1	·	·	·	i	·	·	·	·
O=C(NCCc1ccc(Cl)cc1)c1cnc2n(c1=O)CCS2	4	-2.9*	-0.098	i	·	0	?	-75
CC(C)c1ccccc1NC(=O)c1cccc(Cl)c1	·	·	·	i	·	·	·	·
CN1C(=O)C(=O)c2cc(Br)ccc21	·	·	·	i	·	·	·	·
CC1(C)CC(=O)C=C(Nc2ccccc2NC(=O)c2cnccn2)C1	-6	21*	-1.8*	i	5	-2	-13	-23
CCN(CC)CCCC(C)Nc1nc(C)nc2ccccc12 (stereo not given)	·	·	·	i	·	·	·	·
CC(C)(C)c1cc(C(=O)CSc2nnnn2-c2ccccc2)cc(C(C)(C)C)c1O	·	·	·	i	·	·	·	·
COc1ccccc1-c1csc(NC(=O)c2ccc(S(=O)(=O)N(C)C)cc2)n1	·	·	·	i	·	·	·	·
SMILES	Ecoli tolC	M1 agonist	M1 antagonist	BAP1 inh	E coli WT exp	Hsp90 block	M1 agonist conf	M4 agonist ctr
CSc1nc(-c2ccco2)cc(-c2ccccc2)c1C#N	-11	15*	0.1	i	-12	-4	?	?
CCOC(=O)C1CCN(c2c(N3CCCC(C(=O)OCC)C3)c(=O)c2=O)CC1 (stereo not given)	-11	27*	-0.13	i	0	0	38	?
CC1(C)c2ssc(=S)c2-c2ccccc2N1C(=O)c1ccco1	0	0.55	0.21	i	-16	6	·	·
COc1ccc(Cl)c(NC(=O)NCCN2CCN(c3ccccc3)CC2)c1	22	2.3*	-0.43	i	-7	-3	-28*	-59
CCOC(=O)C1=C(C)NC(=S)NC1c1ccc(SC)cc1 (stereo not given)	·	·	·	i	·	·	·	·
CC(=O)Oc1ccc2cc(-c3nc4ccccc4n3C)c(=O)oc2c1	-7	5.8*	0.27	i	-2	0	45	16
O=c1c2ccccc2c(/C=N/n2cnnc2)c(O)n1-c1ccccc1F	-4	55*	-0.12	·	-3	1	350*	698*
O=C(Cc1ccc(Cl)cc1)c1ccc(O)cc1O	·	·	·	i	·	·	·	·
CCOC(=O)C(CC)n1cnc2c(cnn2-c2ccc(Cl)cc2)c1=O (stereo not given)	-4	55*	-6.2*	i	9	-3	2.9	-21
COc1cc(-c2nnc(SCC#CCO)o2)cc(OC)c1OC	-1	5.8*	0.73	i	0	-3	-6	-13
CCN(CC)c1ccc2cc(-c3nc(-c4ccccc4)n[nH]3)c(=O)oc2c1	·	·	·	i	·	·	·	·
O=C(Nc1ccc(S(=O)(=O)N2CCCC2)cc1)C1COc2ccccc2O1 (stereo not given)	16	-0.26	-0.19	i	-2	-3	·	·
Cc1nc(SCC(=O)N2CCC(C(N)=O)CC2)n[nH]1	-7	3.9*	-0.18	i	-2	-2	?	-45
Cc1onc(-c2ccccc2)c1C(=O)Nc1nc2c(s1)CCCC2	30	-0.0084	0.41	i	-3	5	·	·
Cc1cccc(S(=O)(=O)C(C#N)c2nc3ccccc3nc2N2CCCC2)c1 (stereo not given)	44	6*	0.3	·	6	12	-3	-11
Cc1ccc(CCNC(=O)C2CCCN(c3nc4ccccc4o3)C2)cc1 (stereo not given)	22	7.5*	-0.99	i	3	1	-10	-27
COc1cccc(C2=CC(c3cc(OC)ccc3OC)n3nnnc3N2)c1 (stereo not given)	11	-0.47	0.035	i	2	1	·	·
Cn1c(=O)cc(SCC(=O)Nc2cccnc2)c2ccccc21	-6	2.7*	-0.21	i	-1	-2	1.2	-13
CC1CCN(c2nc3ccccc3nc2C(C#N)C(=O)NC2CCCCC2)CC1 (stereo not given)	-17	8.8*	-0.28	i	·	0	105*	42
O=C(O)[C@@H](c1ccccc1)N1Cc2ccccc2C1=O	-7	3*	-0.25	i	-1	-2	?	-31
CCCn1c2ccccc2c2nc3cc(OC)c(OC)cc3nc21	·	·	·	i	·	·	·	·
CC(=O)N1CC=C2C(C#N)=C(N)C(C#N)(C#N)C(CCc3ccccc3)C2C1 (stereo not given)	10	1.6	-1	i	-10	-5	·	·
CCCS(=O)(=O)c1nc(S(=O)(=O)c2ccc(C)cc2)c(NCCCN2CCOCC2)s1	-2	2.5*	0.017	i	1	0	-14	?

Screens (PubChem BioAssay)
